Screening data: PubChem, several laboratories
ABHD5-PLIN5 inh: ABHD5-PLIN5 interaction inhibitors, primary screen, cell lysate, split luciferase complementation, luminescence. Perilipin-5 (Homo sapiens) + 1-acylglycerol-3-phosphate O-acyltransferase ABHD5 (Homo …. Split G. princeps luciferase complementation, 4 h. inhibition, % at 4 µM. actives 0.78% (n = 360,000);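 active = inhibition above the mean inhibition across every tested compound plus 3 SD, cut at about 22% in these data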;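 also: 0% = DMSO only wells and the 100% control is not disclosed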
XBP1 UPR activ: activators of adaptive XBP1 UPR arm, primary screen, cell-based, CHO-XBP1 luciferase reporter, luminescence, uHTS | IRE1-XBP1 UPR activation; percent of tunicamycin response, DMSO as zero | activation, % at 20 µM | actives 0.33% (n = 330,000) | AID 463104, 2010;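 active = versus positive control, 20 µM dose yields 30% or more activation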;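 also: 100% = tunicamycin at 10 µg/mL and 0% = DMSO only wells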
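Material: IRE1-XBP1 luciferase reporter CHO line / Quantity: one thousand reporter cells per well / Buffer or medium: F12 with 10% serum / Compound: 20 µM single concentration, DMSO 1% / Times: 6 h treatment, 37 °C / Detection: Steady-Glo luciferase glow luminescence, 10 min after reagent addition / Benchmarks: tunicamycin high, DMSO low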
Mdm2-MdmX inh: inhibitors of human Mdm2-MdmX association, primary screen, cell-based, luminescence, split luciferase, SaOS-2, uHTS | Protein Mdm4 (Homo sapiens) + E3 ubiquitin-protein ligase Mdm2 (Homo sapiens), … | SaOS-2 split-luciferase Mdm2/MdmX complementation | inhibition, % at 8 µM | actives 3% (n = 330,000);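 active = inhibition of at least 50% at 8 µM in the primary screen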
Target sequence (O15151 whole entry, looked up): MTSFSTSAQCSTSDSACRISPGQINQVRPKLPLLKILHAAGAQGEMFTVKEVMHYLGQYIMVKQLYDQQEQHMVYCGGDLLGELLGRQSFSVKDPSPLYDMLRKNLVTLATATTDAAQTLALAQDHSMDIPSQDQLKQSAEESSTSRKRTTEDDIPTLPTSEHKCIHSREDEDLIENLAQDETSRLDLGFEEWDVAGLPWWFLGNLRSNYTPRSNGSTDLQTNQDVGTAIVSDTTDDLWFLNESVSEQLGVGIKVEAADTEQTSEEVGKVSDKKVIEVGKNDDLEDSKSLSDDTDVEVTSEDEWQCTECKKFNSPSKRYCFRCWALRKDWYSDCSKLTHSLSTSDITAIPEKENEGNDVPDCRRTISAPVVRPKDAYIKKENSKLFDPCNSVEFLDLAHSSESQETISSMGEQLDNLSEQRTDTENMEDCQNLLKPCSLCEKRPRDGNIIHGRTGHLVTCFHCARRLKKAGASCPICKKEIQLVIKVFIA
Target sequence (Q00987 whole entry, looked up): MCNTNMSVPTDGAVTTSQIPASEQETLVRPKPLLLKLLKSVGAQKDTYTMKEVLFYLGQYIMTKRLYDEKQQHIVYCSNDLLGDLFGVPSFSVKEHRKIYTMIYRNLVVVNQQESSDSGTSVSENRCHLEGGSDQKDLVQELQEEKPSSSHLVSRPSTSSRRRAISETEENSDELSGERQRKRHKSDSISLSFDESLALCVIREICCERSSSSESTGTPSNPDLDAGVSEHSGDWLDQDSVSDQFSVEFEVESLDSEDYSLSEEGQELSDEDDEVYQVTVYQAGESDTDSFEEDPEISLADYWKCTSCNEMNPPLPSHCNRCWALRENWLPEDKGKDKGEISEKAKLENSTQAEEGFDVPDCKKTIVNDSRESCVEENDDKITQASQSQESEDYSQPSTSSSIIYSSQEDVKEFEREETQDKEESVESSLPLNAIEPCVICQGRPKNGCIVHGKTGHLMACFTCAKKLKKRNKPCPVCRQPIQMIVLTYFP
CHOP UPR activ: activators of apoptotic CHOP UPR arm, primary screen, cell-based, CHO-CHOP luciferase reporter, luminescence, uHTS | UPR activation; percent of tunicamycin response over DMSO baseline | activation, % at 10 µM | actives 0.34% (n = 330,000);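 active = at 10 µM dose, activation of 40% or more, normalized to positive control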;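 also: 100% = tunicamycin at 10 µg/mL and 0% = DMSO alone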
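measured by = luciferase luminescence | assay system = CHO-CHOP cells, stable luciferase reporter of PERK-eIF2a-CHOP signalling | amount = 500 reporter cells seeded per well | timing = 6 h compound exposure at 37 °C after overnight seeding | controls = positive tunicamycin 10 µg/mL, negative DMSO alone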
Exocytosis inh: LAMP-1 surface exposure blockers, TALL-104 cells – cell-based, flow cytometry, MLPCN library, primary screen; TALL-104 LAMP-1 surface exposure; cells stimulated with thapsigargin and PMA; AID 651702, 2012; actives 0.66% (n = 360,000); inhibition, % at 10 µM;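 active = inhibition above about 55%, limit read from the data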
Mdm2-MdmX conf: Mdm2-MdmX complex disruptors, retested hits, confirmation, luminescence, single concentration; inhibition, % at 8 µM; shares compounds with Mdm2-MdmX inh; actives 55% (n = 10,000); Mdm2-MdmX binding, luminescent assay; in the data active = inhibition above about 40%
Full FLuc ctr: full-length luciferase signal inhibition, confirmation, counter-screen for Mdm2/MdmX interaction inhibitor project, cell-based, single concentration, SaOS-2. shares compounds with Mdm2-MdmX inh. SaOS-2 full-length luciferase counterscreen, luminescence. inhibition, % at 8 µM. actives 77% (n = 6,200). AID 504607, 2011;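 active = mean inhibition at 8 µM reaching about 37%, which flags the compound as non-specific, limit read from the data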;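 also: p53-null SaOS-2 cells with luciferase driven by a doxycycline-inducible promoter; compound on cells about two nights before reading with doxycycline added after day one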
Numbers without * were called inactive; . = no result given. Sampled rows, rich in hits. Any-hit rate of the full collection: about 4%.

SMILES | ABHD5-PLIN5 inh | XBP1 UPR activ | Mdm2-MdmX inh | CHOP UPR activ | Exocytosis inh | Mdm2-MdmX conf | Full FLuc ctr
C/C(=N\NC(=O)C1(C)CC1(Br)Br)c1cccc(NC(=O)c2ccc(C)o2)c1 (stereo not given) | 3.7 | -2.2 | 61.3* | 2.0 | 0.0 | 21.9 | .
Fc1ccc(-c2csc3ncnc(N4CCN(Cc5ccccc5)CC4)c23)cc1 | -2.0 | -4.9 | 33.5 | 4.3 | 1.0 | . | .
COc1ccc(-c2csc(NC(=O)CN3C(=O)NC4(CCCC4)C3=O)n2)c(OC)c1 | -3.1 | -1.1 | 22.4 | 0.2 | -4.7 | . | .
CC(C)N=c1cc2n(-c3ccc(Cl)cc3)c3ccccc3nc-2cc1Nc1ccc(Cl)cc1 | 10.8 | -8.1 | 97.1* | 33.1 | 8.7 | 94.2* | 6.4
O=C1c2ccccc2OC2(C=Cc3ccccc3O2)N1Cc1ccccc1 (stereo not given) | -0.6 | -4.1 | 54.2* | 1.4 | 6.4 | 47.9* | 39.6*
Cc1oc2cc(O)ccc2c(=O)c1-c1cnn(-c2ccccc2)c1 | 3.8 | 3.8 | 25.4 | 4.2 | 3.6 | . | .
CCCCCc1cc(=O)oc2c(C(CCN3CCCC3)c3ccc(N(C)C)cc3)c(OC)cc(OC)c12 (stereo not given) | 9.2 | 10.0 | 96.8* | 3.9 | -5.8 | 39.2 | 53.1*
COc1ccccc1N1CCN(C(=O)c2c(-c3ccccc3)noc2C)CC1 | 4.8 | 1.9 | 40.2 | -2.7 | -0.8 | . | .
COc1ccc2[nH]c(=O)c(CN(Cc3cccs3)Cc3nnnn3C(C)(C)C)cc2c1 | -4.9 | 0.1 | -11.2 | 3.2 | 1.8 | . | .
CC(=O)Nc1ccc(C(=O)CCl)cc1 | 2.3 | -9.4 | 67.0* | -6.7 | 2.8 | 29.4 | .
Cc1ccc(CSc2nc3ccccc3cc2C=O)cc1 | -2.3 | 26.9 | 64.0* | 2.0 | 13.6 | 64.8* | 80.0*
COc1ccc(/C=C/C(=O)Oc2ccc(C)c(C)c2)cc1OC | -8.1 | -0.2 | 3.9 | 3.5 | 1.2 | . | .
Cc1ccc(CC(=O)NCc2ccc(F)cc2)cc1 | -1.8 | -0.6 | 58.1* | -1.2 | 0.5 | 48.0* | 59.3*
CCOC(=O)N1CCN(Cc2nc3c(c(=O)n(C)c(=O)n3C)n2CCCc2ccccc2)CC1 | 0.3 | 2.8 | 11.2 | -1.8 | 0.5 | . | .
Cc1ccc(C)c(N2CCN(c3ncccc3[N+](=O)[O-])CC2)c1 | -1.4 | -2.7 | 72.7* | -0.5 | -11.2 | 23.2 | .
COc1cc(/C=C/c2ccc3c(Br)cc(Br)c(O)c3n2)ccc1O | -7.4 | . | . | . | -10.0 | . | .
CN1C(=O)/C(=C/c2cccc(Cl)c2)Sc2ccc(C(=O)N3CCCC3)cc21 | . | -5.1 | 73.2* | 2.4 | . | 12.6 | .
CCOc1ccc(N2C(=O)CC(Sc3nc(C)cc(C)n3)C2=O)cc1 (stereo not given) | -2.2 | -1.2 | 17.5 | 0.0 | 0.0 | . | .
Cc1nn(C)c(C)c1/C=N/N=C1\CCC2C3CCc4cc(O)ccc4C3CCC12C (stereo not given) | 5.3 | 4.8 | 57.1* | 9.0 | 0.9 | 20.8 | .
CC(=O)N1CCc2cc(S(=O)(=O)N3c4ccccc4CC3C)ccc21 (stereo not given) | -0.3 | 4.1 | 60.6* | -0.4 | 8.3 | 53.8* | 57.8*
Cc1ccccc1NS(=O)(=O)c1ccc(C)c(C(=O)N2CCOCC2)c1 | 1.0 | -1.7 | 15.0 | 0.5 | -2.7 | . | .
COc1ccc(/C(N)=N/OC(=O)c2cccs2)cc1 | 0.8 | -1.8 | -91.9 | 6.3 | -1.7 | . | .
COc1ccc(-c2cc(-c3ccccc3)nc(SCC(=O)Nc3nccs3)c2C#N)cc1 | 2.9 | 1.4 | 75.1* | 2.8 | -8.8 | 14.0 | .
